# Assay outcomes deposited in PubChem BioAssay by Broad Institute.
# SIRT5 block: inhibitors of human sirtuin-5 desuccinylase. Purified SirT5, succinyl-peptide AMC, trypsin-coupled fluorescence. Q9NXA8. hit rate 1.1% among 330,000. inhibition, % at 15 µM; in the data active = inhibition above about 15%
# Target sequence (Q9NXA8 whole entry, looked up): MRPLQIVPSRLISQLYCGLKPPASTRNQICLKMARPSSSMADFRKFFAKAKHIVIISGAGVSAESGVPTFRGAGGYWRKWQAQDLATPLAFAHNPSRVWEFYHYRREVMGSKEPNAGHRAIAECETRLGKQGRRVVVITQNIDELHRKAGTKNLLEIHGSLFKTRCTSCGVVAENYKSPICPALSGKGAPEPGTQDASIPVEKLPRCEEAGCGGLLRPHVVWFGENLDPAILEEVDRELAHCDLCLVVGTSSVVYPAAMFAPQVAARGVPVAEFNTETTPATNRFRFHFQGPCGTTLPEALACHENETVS
# E-sel inducer: induces E-selectin expression in human endothelial cells; activation, % at 7.58 µM; AID 686992; P16581; HUVEC E-selectin immunofluorescence imaging; normalized: neutral wells 0, TNF-alpha wells 100; hit rate 0.37% among 260,000;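 active = mean E-selectin-positive cell signal at least 10% of the positive control, reached in at least 60% of replicates, without over 20% cell loss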
#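 Test system – human umbilical vein endothelial cells (HUVEC), E-selectin induction · Input – 3,000 HUVEC seeded per well · Buffer or medium – EGM-2, gelatin · Compound dosing – single-point compound dose · Detection – immunofluorescence imaging · Measure – percent E-selectin-positive cells · Controls – TNF-alpha high, DMSO low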
# miR122 inh: blocks miR-122 activity in Huh7 sensor cells. Huh7 miR-122 Renilla luciferase sensor, 48 h; neutral wells = 0, positive control = 100. activation (reporter increase), % at 12.5 µM. hit rate 0.3% among 340,000. AID 602342;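 active = mean replicate activation score at least 90 and every replicate individually at or above 90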;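 also: higher luciferase means less miR-122 activity so hits act as miR-122 inhibitors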
# S100A4 inh HTS: blocks human S100A4 binding to myosin IIA peptide | P26447 | S100A4/TAMRA-MyoIIA peptide fluorescence polarization | inhibition, % at 10.7 µM | hit rate 0.14% among 360,000 | AID 652163;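 active = mean inhibition of at least 70% across replicates, with every replicate also reaching that level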
# Target sequence (P26447 whole entry, looked up): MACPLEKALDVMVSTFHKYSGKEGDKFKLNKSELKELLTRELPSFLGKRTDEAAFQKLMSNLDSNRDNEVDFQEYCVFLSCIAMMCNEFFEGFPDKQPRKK
#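 Material: human S100A4 monomer with TAMRA-labelled myosin IIA peptide; buffer or medium: HEPES pH 7.2 with CaCl2, KCl, NaCl, DTT, Triton; compound dosing: one concentration per compound; schedule: 5 min incubation before reading; benchmarks: neutral control DMSO, positive control TFP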
# FGF22 binding: FGF22 (human) thermal shift binding | recombinant FGF22 thermal shift, SYPRO orange fluorescence; percent of sucrose octasulfate shift, DMSO zero | activity (Tm shift, normalised), % at 9.99 µM | hit rate 1.5% among 340,000 | AID 651658;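 active = mean Tm shift, scaled 0 neutral to 100 positive control, at about 1.3% or above, every replicate too, limit read from the data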
# Target sequence (Q9HCT0 whole entry, looked up): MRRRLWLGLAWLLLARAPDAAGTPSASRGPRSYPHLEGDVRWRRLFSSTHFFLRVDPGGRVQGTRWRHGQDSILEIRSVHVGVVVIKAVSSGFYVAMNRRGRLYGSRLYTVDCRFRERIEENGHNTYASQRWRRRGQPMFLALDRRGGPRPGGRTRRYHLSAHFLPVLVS
# * hit, by the source's call; nt = no result given; ! = repeats disagree; [ ] = dose if it differs, or a comment. Most compounds without a hit are left out; they make up all but 2.5% or so of the library.
SMILES,SIRT5 block,E-sel inducer,miR122 inh,S100A4 inh HTS,FGF22 binding
Cc1ccc(CNC(=O)COC(=O)CCC(=O)c2cccs2)cc1,19*,0,nt,-4,0
CCOC(=O)c1cc(-c2ccc(F)cc2)nc2c1c(=O)[nH]c(=O)n2Cc1ccccc1,1,nt,-5,-1,0
COc1ccccc1NS(=O)(=O)c1cc(NC(=O)c2cccs2)ccc1N1CCOCC1,2,-4,112*,-12,0
CC1CCCC(NC(=O)COC(=O)Cc2cn3ccsc3n2)C1C (stereo not given),15*,nt,-7,-2,nt
CNc1ccc(C(=O)c2ccccc2C(=O)O)cc1[N+](=O)[O-],3,nt,nt,-3,0
O=C(C[C@@H]1CC[C@H](NS(=O)(=O)c2ccc(F)cc2)[C@H](CO)O1)N1CCN(c2ccccc2)CC1,20*,0,nt,-5,0
CC(C)CCN1C(=O)c2ccccc2C1c1nnnn1-c1ccc2c(c1)OCCO2 (stereo not given),25*,4,nt,-1,0
CCOC(=O)c1cc2ccc(OC(=O)c3ccco3)cc2oc1=O,nt,nt,-3,nt,nt
CCS(=O)(=O)N[C@@H]1C=C[C@@H](CC(=O)NCc2ccc(F)cc2)O[C@H]1CO,nt,nt,-13[16.7 µM],-3,0
C[C@@H]1CN([C@H](C)CO)C(=O)c2cc(NS(C)(=O)=O)ccc2O[C@H]1CN(C)C(=O)Nc1ccc2c(c1)OCO2,-6,197*,1[16.7 µM],-2,0
CCn1cc(CN2CCN(Cc3ccsc3)C(CCO)C2)cn1 (stereo not given),-2,nt,nt,2,44*
CCC(=O)c1ccc(OCc2ccc(C(=O)OC)cc2)cc1,1,nt,nt,-1,44*
O=C(O)/C=C/c1ccc(S(=O)(=O)Nc2ccc(OCc3ccccc3)cc2)cc1,-5,0,2,28,0
CCc1nnc(NC(=S)Nc2ccccc2)s1,-1,nt,nt,-1,0
C[C@@H]1CN([C@@H](C)CO)C(=O)c2cccc(NC(=O)C3CCCCC3)c2O[C@@H]1CN(C)Cc1ccc(C(=O)O)cc1,-1,2,1[16.7 µM],12,0
C/C(=N/NC(=O)c1ccncc1)C1=C(O)CC(C)(C)CC1=O,-2,nt,nt,-1,44*
C[C@@H]1CN([C@H](C)CO)C(=O)c2cccc(NC(=O)NC3CCCCC3)c2O[C@@H]1CN(C)C,0,3,5[16.7 µM],-6,0
O=C(CSc1nnc2ccccn12)c1ccc(Cl)cc1,0,nt,-11,-1,43*
Cc1noc(C)c1NC(=O)Nc1ccc2c(c1)C(=O)N([C@H](C)CO)C[C@@H](C)[C@@H](CN(C)C(=O)NC1CCCCC1)OCCCC[C@@H](C)O2,3,1,2[16.7 µM],-13,0
C/C=C/c1cnc2c(c1)C(=O)N([C@H](C)CO)C[C@@H](C)[C@@H](CN(C)C(=O)Nc1ccccc1F)O2,-7,0,nt,1,0
CC(=O)N1[C@@H]2Cn3c(ccc(C4=CCCC4)c3=O)[C@H]1[C@@H](C(=O)NCc1ccccc1)[C@@H]2CO,-19,0,-2[16.7 µM],-7,0
C=C(C)CNC(=O)CCc1nnc(Cc2cccc(C(F)(F)F)c2)o1,-4,nt,nt,-3,43*
COc1cc(/C=C/C(=O)Nc2ccc(OC)c(S(=O)(=O)N3CCOCC3)c2)ccc1OC(F)F,-5,nt,nt,-3,1.6*
O=C(O)c1cc(Cl)ccc1-c1ccc(/C=C/c2cc(C(F)(F)F)[nH]c(=O)n2)o1,20*,nt,nt,-20,0
O=C(N/C=C/n1cnc2cc(C(F)(F)F)ccc21)c1ccccc1F,-3,nt,11,-4,44*
SMILES,SIRT5 block,E-sel inducer,miR122 inh,S100A4 inh HTS,FGF22 binding
O=C(C1COc2ccccc2O1)N1CCCC1 (stereo not given),nt,nt,-23,nt,nt
CCNC(=O)C[C@H]1CC[C@@H]2[C@@H](COc3ccc(NC(=O)Cc4cccs4)cc3C(=O)N2C)O1,-2,0,-2[16.7 µM],18,0
C[C@H]1CN([C@@H](C)CO)C(=O)c2cccc(NC(=O)CCCCCC(=O)Nc3ccccc3N)c2O[C@@H]1CN(C)S(C)(=O)=O,7,nt,nt,55,0
CO[C@H]1CN(C)C(=O)c2cc(NC(C)=O)ccc2OC[C@@H](C)N(C(=O)C2CC2)C[C@H]1C,-3,0,6[16.7 µM],5,0
COc1ccccc1N1CCN(C(=O)c2ccc(CSc3ccccc3)cc2)CC1,nt,nt,1,nt,nt
N#C[C@@H]1[C@H](c2ccc(-c3cccnc3)cc2)[C@@H](CO)N1C(=O)C1CC1,2,0,nt,5,0
Cc1ccccc1S(=O)(=O)N1CC[C@@H]2[C@@H](CO)N(C)c3ccc(-c4ccccc4)cc3[C@@H]21,nt,0,102*[16.7 µM],-5,0
CC(C)c1ccc(C(=O)OCC(=O)c2c(N)n(C)c(=O)n(C)c2=O)cc1,4,0,-1,-4,-1
C[C@H](CO)N1C[C@H](C)[C@H](CN(C)C(=O)CN2CCOCC2)Oc2ncc(C3=CCCCC3)cc2C1=O,-5,0,nt,19,0
Cc1noc(C)c1NC(=O)N(C)C[C@H]1OCc2cn(nn2)CCCC(=O)N([C@@H](C)CO)C[C@@H]1C,16*!,0,3,-1,0
COc1cccc(C(=O)NCC2(c3ccccc3)CCCC2)c1,2,-2,-3,-6,43*
COc1ccc(NC(=O)CN2c3cccc4cccc(c34)S2(=O)=O)cc1,nt,nt,-2,nt,nt
CCNC(=O)CC1C(=O)N(c2ccc(F)cc2)C(=O)N1Cc1ccccn1 (stereo not given),nt,nt,-2,nt,nt
COc1ccc2c3c([nH]c2c1)[C@@H](CO)N(Cc1ccccc1F)CC31CN(C(=O)C2CCCC2)C1,10,0,nt,-1,0
CC(C)NC(=O)Nc1cccc2c1O[C@@H](CN(C)Cc1ccc(Oc3ccccc3)cc1)[C@@H](C)CN([C@H](C)CO)C2=O,-1,0,-1[16.7 µM],0,0
CCOCCOC(=O)C(C)Oc1ccc(Oc2nc(Cl)ccc2Cl)cc1 (stereo not given),-5,nt,nt,8,43*
O=C(O)c1ccc(S(=O)(=O)N(Cc2ccccc2)C2CCCCC2)cc1,22*,24,1,-3,0
CC1CCC(NC(=O)COC(=O)CSc2ccc(C(N)=O)cc2[N+](=O)[O-])CC1 (stereo not given),0,nt,nt,16,0
C[C@H](CO)N1C[C@H](C)[C@H](CN(C)C(=O)NC2CCCCC2)Oc2ccc(NC(=O)Nc3ccccc3)cc2C1=O,22*,-1,-3[16.7 µM],-4,-1
CCOC(=O)c1c(C)[nH]c(C(=O)COC(=O)COc2ccc(OC)cc2)c1C,0,nt,nt,-4,44*
C[C@]12CCC(=O)C[C@@H]1CC[C@@H]1[C@@H]2CC[C@]2(C)C=CC[C@@H]12,-8,0,-18,-5,0
C[C@@H]1CN([C@@H](C)CO)S(=O)(=O)c2ccc(-c3ccccc3)cc2O[C@@H]1CN(C)C(=O)c1ccc2c(c1)OCO2,16*,0,-44[16.7 µM],-1,0
